Measured values published in ChEMBL document CHEMBL3272103, “Synthesis and central nervous system evaluation of some 5-alkoxy-3H-1,4-benzodiazepin-2(1H)-ones” (J Med Chem, 1977).

Legend:
[1] = system: Mus musculus; assay: CNS depressant activity in ip dosed mouse assessed as induction of neurologic deficit by rotarod test; format: functional
Summary of the method: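 Rotarod test per a literature method in ip-dosed mice; failure scored as neurological deficit. Ten animals per dose; ND50 in mg/kg ip.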

[2] = system: Mus musculus; assay: Anticonvulsant activity in ip dosed mouse assessed as inhibition of N-sulfamoylhexahydroazepine-induced seizure; format: functional
Summary of the method: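 Mice dosed ip with test compound, then challenged with the convulsant N-sulfamoylhexahydroazepine; protection against seizures scored per a literature method. Ten animals per dose; ED50 derived in mg/kg ip.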

[3] = system: Mus musculus; assay: CNS depressant activity in mouse assessed as reduction in amphetamine-induced locomotor activity at 1.5 mg/kg, ip; format: functional; parameters: scale not given: the % may be the effect or the level left; settings: route intraperitoneal
Summary of the method: (§1)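 Mice given test compound ip alongside dl-amphetamine 4.0 mg/kg ip; locomotor activity recorded in photocell activity cages, five mice per group; expressed as % change in activity.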

[4] = Acute toxicity in ip dosed Wistar rat measured 2 hrs post dose; format: organism-based; settings: in vivo
[5] = system: Mus musculus; assay: CNS depressant activity in ip dosed mouse assessed as ataxia; format: functional
Summary of the method: (§2)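 Behavioral observation in ip-dosed mice per a modified literature method, scoring ataxia, docility or loss of righting reflex. Ten animals per dose; ED50 in mg/kg ip.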

[6] = system: Mus musculus; assay: CNS depressant activity in ip dosed mouse assessed as reinduction of anesthesia measured as loss of righting reflex compound administered immediately post recovery from hexobarbital anesthesia; format: functional
[7] = system: Mus musculus; assay: CNS depressant activity in ip dosed mouse assessed as loss of righting reflex; format: functional; summary of the method: as §2
[8] = system: Mus musculus; assay: CNS depressant activity in ip dosed mouse assessed as docility; format: functional; summary of the method: as §2
[9] = system: Mus musculus; assay: CNS depressant activity in mouse assessed as reduction in amphetamine-induced locomotor activity at 51.2 mg/kg, ip; format: functional; parameters: scale not given: the % may be the effect or the level left; settings: route intraperitoneal
Summary of the method: (§3)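 Locomotor activity of mice recorded in photocell activity cages after dl-amphetamine 4.0 mg/kg ip plus test compound ip at the stated dose. Five mice per group; result given as % change in activity.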

[10] = system: Mus musculus; assay: CNS depressant activity in mouse assessed as reduction in amphetamine-induced locomotor activity at 50 mg/kg, ip; format: functional; parameters: scale not given: the % may be the effect or the level left; settings: route intraperitoneal; summary of the method: as §1
[11] = system: Mus musculus; assay: CNS depressant activity in mouse assessed as reduction in amphetamine-induced locomotor activity at 25.6 mg/kg, ip; format: functional; parameters: scale not given: the % may be the effect or the level left; settings: route intraperitoneal; summary of the method: as §3
[12] = system: Mus musculus; assay: CNS depressant activity in mouse assessed as reduction in amphetamine-induced locomotor activity at 75 mg/kg, ip; format: functional; parameters: scale not given: the % may be the effect or the level left; settings: route intraperitoneal; summary of the method: as §3
[13] = system: Mus musculus; assay: CNS depressant activity in mouse assessed as reduction in amphetamine-induced locomotor activity at 100 mg/kg, ip; format: functional; parameters: scale not given: the % may be the effect or the level left; settings: route intraperitoneal; summary of the method: as §3
[14] = system: Mus musculus; assay: CNS depressant activity in mouse assessed as reduction in amphetamine-induced locomotor activity at 150 mg/kg, ip; format: functional; parameters: scale not given: the % may be the effect or the level left; settings: route intraperitoneal; summary of the method: as §3
[15] = system: Mus musculus; assay: CNS depressant activity in mouse assessed as reduction in amphetamine-induced locomotor activity at 18.8 mg/kg, ip; format: functional; parameters: scale not given: the % may be the effect or the level left; settings: route intraperitoneal; summary of the method: as §3

O=C1CN=C(c2ccccc2)c2cc([N+](=O)[O-])ccc2N1 [NITRAZEPAM]
ED50 [1]: 0.5 mg/kg | ED50 [2]: 1 mg/kg | Activity [3]: 50% | LD50 at 2 h [4]: 733 mg/kg | ED50 [5]: 1.5 mg/kg | ED50 [6]: 0.8 mg/kg | ED50 [7]: 1.5 mg/kg | ED50 [8]: 1.5 mg/kg

CCOC1=NCC(=O)N(C)c2cc(Cl)ccc21
ED50 [1]: 61.8 mg/kg | ED50 [2]: 29.9 mg/kg | Activity [9]: 50% | LD50 at 2 h [4]: 600 mg/kg | ED50 [5]: 67.7 mg/kg | ED50 [6]: 38.4 mg/kg | ED50 [7]: 74.4 mg/kg | ED50 [8]: 56.5 mg/kg

CN1C(=O)CN=C(Oc2ccccc2F)c2cc(Cl)ccc21
ED50 [1]: 146 mg/kg | ED50 [2]: > 200 mg/kg | Activity [9]: 45% | LD50 at 2 h [4]: 650 mg/kg | ED50 [5]: 240 mg/kg | ED50 [6]: > 200 mg/kg | ED50 [7]: 428 mg/kg | ED50 [8]: 240 mg/kg

CN1C(=O)CNC(=O)c2ccc(Cl)cc21
ED50 [2]: > 102 mg/kg | Activity [9]: 30% | ED50 [6]: > 102 mg/kg

CN1C(=O)CN=C(OCCBr)c2cc(Cl)ccc21
ED50 [2]: > 102 mg/kg | ED50 [6]: > 102 mg/kg

CCOC1=NCC(=O)N(C)c2ccc(C)cc21
ED50 [1]: 87.6 mg/kg | ED50 [2]: > 102 mg/kg | Activity [9]: 44% | LD50 at 2 h [4]: 300 mg/kg | ED50 [5]: 133 mg/kg | ED50 [6]: 18.4 mg/kg | ED50 [7]: 141 mg/kg | ED50 [8]: 137 mg/kg

CCOC1=NCC(=O)N(C)c2c1cc(Cl)cc2[N+](=O)[O-]
ED50 [2]: > 102 mg/kg | Activity [9]: 19% | ED50 [6]: > 102 mg/kg

COC1=NCC(=O)N(C)c2ccc(Cl)cc21
ED50 [2]: > 50 mg/kg | Activity [10]: 50% | LD50 at 2 h [4]: > 200 mg/kg | ED50 [5]: 68 mg/kg | ED50 [6]: 16.5 mg/kg | ED50 [7]: 300 mg/kg | ED50 [8]: 59.3 mg/kg

CCCOC1=NCC(=O)N(C)c2ccc(Cl)cc21
ED50 [2]: 38.2 mg/kg | Activity [9]: 50% | LD50 at 2 h [4]: > 400 mg/kg | ED50 [5]: 52.5 mg/kg | ED50 [6]: 19.2 mg/kg | ED50 [7]: 78.1 mg/kg | ED50 [8]: 93.1 mg/kg

Cc1cc(Cl)ccc1OC1=NCC(=O)N(C)c2ccc(Cl)cc21
ED50 [2]: > 102 mg/kg | Activity [9]: 36% | ED50 [6]: > 102 mg/kg

CN1C(=O)CN=C(OCC(F)(F)F)c2cc(Cl)ccc21
ED50 [2]: > 102 mg/kg | Activity [9]: 48% | ED50 [6]: > 102 mg/kg

CN1C(=O)CNC(=O)c2cc(Cl)cc([N+](=O)[O-])c21
ED50 [2]: > 102 mg/kg | Activity [9]: 24% | ED50 [6]: > 102 mg/kg

CN1C(=O)CN=C(Oc2ccccc2)c2cc(Cl)ccc21
ED50 [2]: 50.1 mg/kg | Activity [9]: 68% | ED50 [6]: > 102 mg/kg

CN1C(=O)CNC(=O)c2cc([N+](=O)[O-])ccc21
ED50 [2]: > 102 mg/kg | Activity [9]: 51% | ED50 [6]: > 102 mg/kg

C#CCOC1=NCC(=O)N(C)c2ccc(Cl)cc21
ED50 [2]: > 25 mg/kg | Activity [11]: 44% | LD50 at 2 h [4]: 138 mg/kg | ED50 [5]: 22.7 mg/kg | ED50 [6]: 22.9 mg/kg | ED50 [7]: 28.5 mg/kg | ED50 [8]: 20.8 mg/kg

Cc1ccc2c(c1)C(=O)NCC(=O)N2C
ED50 [2]: > 102 mg/kg | Activity [9]: 62% | ED50 [6]: > 102 mg/kg

CCOC1=NCC(=O)N(C)c2ccc([N+](=O)[O-])cc21
ED50 [1]: 15.8 mg/kg | ED50 [2]: 87.8 mg/kg | Activity [9]: 27% | LD50 at 2 h [4]: 600 mg/kg | ED50 [5]: 42.5 mg/kg | ED50 [6]: 9 mg/kg | ED50 [7]: 37.5 mg/kg | ED50 [8]: 11.3 mg/kg

CN1C(=O)CN=C(OCC(Cl)Cl)c2cc(Cl)ccc21
ED50 [2]: 128 mg/kg | ED50 [6]: 143 mg/kg

CCOC1=NCC(=O)N(CC)c2ccc(Cl)cc21
ED50 [2]: > 75 mg/kg | Activity [12]: 5% | LD50 at 2 h [4]: 600 mg/kg | ED50 [5]: 100 mg/kg | ED50 [6]: 21.8 mg/kg | ED50 [7]: 600 mg/kg | ED50 [8]: 100 mg/kg

CC(OC1=NCC(=O)N(C)c2ccc(Cl)cc21)C(F)(F)F (configuration not stated)
ED50 [1]: 123 mg/kg | ED50 [2]: 100 mg/kg | Activity [13]: 73% | LD50 at 2 h [4]: 300 mg/kg | ED50 [5]: 250 mg/kg | ED50 [6]: > 200 mg/kg | ED50 [7]: 288 mg/kg | ED50 [8]: 130 mg/kg

C=CCOC1=NCC(=O)N(C)c2ccc(Cl)cc21
ED50 [2]: 63.9 mg/kg | Activity [9]: 55% | ED50 [6]: 54.4 mg/kg

CCOC1=NCC(=O)N(c2ccccc2)c2ccc(Cl)cc21
ED50 [2]: > 150 mg/kg | Activity [14]: 50% | LD50 at 2 h [4]: 650 mg/kg | ED50 [5]: 300 mg/kg | ED50 [6]: > 150 mg/kg | ED50 [7]: 300 mg/kg | ED50 [8]: 300 mg/kg

CCOC1=NCC(=O)N(C)c2ccc(Cl)cc21
ED50 [1]: 68.5 mg/kg | ED50 [2]: 35.2 mg/kg | Activity [15]: 93% | LD50 at 2 h [4]: 300 mg/kg | ED50 [5]: 45.3 mg/kg | ED50 [6]: 2.9 mg/kg | ED50 [7]: 39.3 mg/kg | ED50 [8]: 42.8 mg/kg

CN1C(=O)CN=C(c2ccccc2)c2cc(Cl)ccc21 [DIAZEPAM]
ED50 [1]: 5.2 mg/kg | ED50 [2]: 1.1 mg/kg | Activity [10]: 8% | ED50 [5]: 21.9 mg/kg | ED50 [6]: 1.6 mg/kg | ED50 [7]: 8.9 mg/kg | ED50 [8]: 4.1 mg/kg

CN1C(=O)CNC(=O)c2cc(Cl)ccc21
ED50 [2]: > 100 mg/kg | Activity [13]: 75% | ED50 [6]: 39.4 mg/kg
